Experimental data: ChEMBL document CHEMBL1649247, “Fluoroquinolone resistance in Mycobacterium tuberculosis and mutations in gyrA and gyrB” (2009)
≈ marks a conversion by molar mass, not a printed value. Calls of active or inactive are those of the source. The calls are words filed in the database; no cut-off is given here.

Key:
[1] = system: Mycobacterium tuberculosis; assay: Antimycobacterial activity against multidrug-resistant Mycobacterium tuberculosis 08-0791 harboring gyrA Ala90Val mutant gene by resazurin microtiter assay; format: functional
Outline: (§1)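 MIC was read by resazurin microtiter assay against ofloxacin, moxifloxacin and gatifloxacin. Isolates were used as fresh Löwenstein-Jensen subcultures kept at 37°C for no longer than 4 weeks.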

[2] = system: Mycobacterium tuberculosis; assay: Antimycobacterial activity against multidrug-resistant Mycobacterium tuberculosis 08-0797 harboring gyrA Ala90Val mutant gene by resazurin microtiter assay; format: functional; outline: as §1
[3] = system: Mycobacterium tuberculosis; assay: Antimycobacterial activity against multidrug-resistant Mycobacterium tuberculosis 01-2614 harboring gyrA Asp94Gly mutant gene by resazurin microtiter assay; format: functional
Outline: (§2)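 Isolates taken from fresh Löwenstein-Jensen subcultures grown at 37°C for at most 4 weeks. Drug stocks 1 mg/ml in 0.1 N NaOH, filter sterilized, stored at −20°C less than 2 months. MIC read by resazurin microtiter assay following a previously described protocol.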

[4] = system: Mycobacterium tuberculosis; assay: Antimycobacterial activity against multidrug-resistant Mycobacterium tuberculosis 01-2230 harboring gyrA Asp94Gly mutant gene by resazurin microtiter assay; format: functional; outline: as §2
[5] = system: Mycobacterium tuberculosis; assay: Antimycobacterial activity against multidrug-resistant Mycobacterium tuberculosis 08-0821 harboring gyrA Asp94Tyr mutant gene by resazurin microtiter assay; format: functional; outline: as §1
[6] = system: Mycobacterium tuberculosis; assay: Antimycobacterial activity against Mycobacterium tuberculosis 04-0649 harboring gyrA Asp94Asn mutant gene by resazurin microtiter assay; format: functional; outline: as §2
[7] = system: Mycobacterium tuberculosis; assay: Antimycobacterial activity against multidrug-resistant Mycobacterium tuberculosis 02-2399 harboring gyrA Asp94Tyr mutant gene by resazurin microtiter assay; format: functional; outline: as §2
[8] = system: Mycobacterium tuberculosis; assay: Antimycobacterial activity against multidrug-resistant Mycobacterium tuberculosis 02-0319 harboring gyrA Asp94Ala mutant gene by resazurin microtiter assay; format: functional; outline: as §2
[9] = system: Mycobacterium tuberculosis; assay: Antimycobacterial activity against Mycobacterium tuberculosis 08-0787 harboring gyrA Asp94His mutant gene and deletion of codons 678 and 679 in gyrB mutant gene by resazurin microtiter assay; format: functional; outline: as §2
[10] = system: Mycobacterium tuberculosis; assay: Antimycobacterial activity against Mycobacterium tuberculosis 08-0745 harboring gyrA Asp89Asn mutant gene by resazurin microtiter assay; format: functional; outline: as §2
[11] = system: Mycobacterium tuberculosis; assay: Antimycobacterial activity against multidrug-resistant Mycobacterium tuberculosis 02-1234 harboring gyrA Asn533Thr gyrB mutant gene by resazurin microtiter assay; format: functional; outline: as §2
[12] = system: Mycobacterium tuberculosis; assay: Antimycobacterial activity against multidrug-resistant Mycobacterium tuberculosis 01-2834 by resazurin microtiter assay; format: functional; outline: as §2
[13] = system: Mycobacterium tuberculosis; assay: Antimycobacterial activity against Mycobacterium tuberculosis 08-0771 harboring gyrA putative promoter mutant gene by resazurin microtiter assay; format: functional; outline: as §2
[14] = system: Mycobacterium tuberculosis; assay: Antimycobacterial activity against multidrug-resistant Mycobacterium tuberculosis 08-0779 by resazurin microtiter assay; format: functional; outline: as §1
[15] = system: Mycobacterium tuberculosis; assay: Antimycobacterial activity against Mycobacterium tuberculosis 00-0715 harboring gyrA Ala90Val mutant gene assessed as microbial susceptibility by agar proportion method; format: functional, organism-based
Outline: (§3)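 Clinical isolates freshly subcultured on Löwenstein-Jensen medium, held at 37°C no longer than 4 weeks. Fluoroquinolone stocks 1 mg/ml in 0.1 N NaOH, filter sterilized, kept at −20°C under 2 months. Standard proportion method on 7H11 agar; breakpoints 2 mg/liter ofloxacin, 0.5 mg/liter moxifloxacin and gatifloxacin; scored susceptible or resistant.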

[16] = system: Mycobacterium tuberculosis; assay: Antimycobacterial activity against multidrug-resistant Mycobacterium tuberculosis 03-0738 harboring gyrA Ala90Val mutant gene assessed as microbial susceptibility by agar proportion method; format: functional, organism-based
Outline: (§4)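 Clinical isolates freshly subcultured on Löwenstein-Jensen medium at 37°C for no more than 4 weeks. Susceptibility by standard proportion method on 7H11 agar at breakpoints of 2 mg/liter ofloxacin and 0.5 mg/liter moxifloxacin and gatifloxacin. Drug stocks 1 mg/ml in 0.1 N NaOH, filter sterilized, held at −20°C under 2 months. Isolates scored susceptible or resistant.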

[17] = system: Mycobacterium tuberculosis; assay: Antimycobacterial activity against multidrug-resistant Mycobacterium tuberculosis 01-1647 harboring gyrA Ala90Val mutant gene assessed as microbial susceptibility by agar proportion method; format: functional, organism-based; outline: as §3
[18] = system: Mycobacterium tuberculosis; assay: Antimycobacterial activity against multidrug-resistant Mycobacterium tuberculosis 01-0930 harboring gyrA Ala90Val mutant gene assessed as microbial susceptibility by agar proportion method; format: functional, organism-based; outline: as §3
[19] = system: Mycobacterium tuberculosis; assay: Antimycobacterial activity against multidrug-resistant Mycobacterium tuberculosis 08-0785 harboring gyrA Ala90Val mutant gene assessed as microbial susceptibility by agar proportion method; format: functional, organism-based; outline: as §4
[20] = system: Mycobacterium tuberculosis; assay: Antimycobacterial activity against multidrug-resistant Mycobacterium tuberculosis 08-0790 harboring gyrA Ala90Val mutant gene assessed as microbial susceptibility by agar proportion method; format: functional, organism-based; outline: as §4
[21] = system: Mycobacterium tuberculosis; assay: Antimycobacterial activity against multidrug-resistant Mycobacterium tuberculosis 08-0791 harboring gyrA Ala90Val mutant gene assessed as microbial susceptibility by agar proportion method; format: functional, organism-based; outline: as §4
[22] = system: Mycobacterium tuberculosis; assay: Antimycobacterial activity against multidrug-resistant Mycobacterium tuberculosis 08-0797 harboring gyrA Ala90Val mutant gene assessed as microbial susceptibility by agar proportion method; format: functional, organism-based; outline: as §4
[23] = system: Mycobacterium tuberculosis; assay: Antimycobacterial activity against multidrug-resistant Mycobacterium tuberculosis 01-2614 harboring gyrA Asp94Gly mutant gene assessed as microbial susceptibility by agar proportion method; format: functional, organism-based; outline: as §3
[24] = system: Mycobacterium tuberculosis; assay: Antimycobacterial activity against multidrug-resistant Mycobacterium tuberculosis 08-0744 harboring gyrA Asp94Tyr mutant gene assessed as microbial susceptibility by agar proportion method; format: functional, organism-based; outline: as §4
[25] = system: Mycobacterium tuberculosis; assay: Antimycobacterial activity against multidrug-resistant Mycobacterium tuberculosis 08-0810 harboring gyrA Asp94Tyr mutant gene assessed as microbial susceptibility by agar proportion method; format: functional, organism-based; outline: as §4
[26] = system: Mycobacterium tuberculosis; assay: Antimycobacterial activity against Mycobacterium tuberculosis 04-0649 harboring gyrA Asp94Asn mutant gene assessed as microbial susceptibility by agar proportion method; format: functional, organism-based; outline: as §3
[27] = system: Mycobacterium tuberculosis; assay: Antimycobacterial activity against multidrug-resistant Mycobacterium tuberculosis 02-2399 harboring gyrA Asp94Tyr mutant gene assessed as microbial susceptibility by agar proportion method; format: functional, organism-based; outline: as §3
[28] = system: Mycobacterium tuberculosis; assay: Antimycobacterial activity against multidrug-resistant Mycobacterium tuberculosis 04-0519 harboring gyrA Ala90Val and Asp94Asn mutant gene assessed as microbial susceptibility by agar proportion method; format: functional, organism-based; outline: as §4
[29] = system: Mycobacterium tuberculosis; assay: Antimycobacterial activity against Mycobacterium tuberculosis 08-0787 harboring gyrA Asp94His mutant gene assessed as microbial susceptibility and deletion of codons 678 and 679 in gyrB mutant gene assessed as microbial susceptibility by agar proportion method; format: functional, organism-based; outline: as §3
[30] = system: Mycobacterium tuberculosis; assay: Antimycobacterial activity against multidrug-resistant Mycobacterium tuberculosis 02-1234 harboring gyrA Asn533Thr gyrB mutant gene assessed as microbial susceptibility by agar proportion method; format: functional, organism-based; outline: as §3
[31] = system: Mycobacterium tuberculosis; assay: Antimycobacterial activity against multidrug-resistant Mycobacterium tuberculosis 01-2834 by agar proportion method; format: functional, organism-based; outline: as §3
[32] = system: Mycobacterium tuberculosis; assay: Antimycobacterial activity against Mycobacterium tuberculosis 08-0815 harboring gyrA Thr80Ala and Ala90Gly mutant gene assessed as microbial susceptibility by agar proportion method; format: functional, organism-based; outline: as §3
[33] = system: Mycobacterium tuberculosis; assay: Antimycobacterial activity against Mycobacterium tuberculosis 08-0771 harboring gyrA putative promoter mutant gene assessed as microbial susceptibility by agar proportion method; format: functional, organism-based; outline: as §3
[34] = system: Mycobacterium tuberculosis; assay: Antimycobacterial activity against multidrug-resistant Mycobacterium tuberculosis 08-0777 assessed as microbial susceptibility by agar proportion method; format: functional, organism-based; outline: as §4
[35] = system: Mycobacterium tuberculosis; assay: Antimycobacterial activity against multidrug-resistant Mycobacterium tuberculosis 08-0779 assessed as microbial susceptibility by agar proportion method; format: functional, organism-based; outline: as §4
[36] = system: Mycobacterium tuberculosis; assay: Antimycobacterial activity against Mycobacterium tuberculosis 00-0715 harboring gyrA Ala90Val mutant gene by resazurin microtiter assay; format: functional; outline: as §2

Compound	MIC [1] [µg/mL]	MIC [2] [µg/mL]	MIC [3] [µg/mL]	MIC [4] [µg/mL]	MIC [5] [µg/mL]	MIC [6] [µg/mL]	MIC [7] [µg/mL]	MIC [8] [µg/mL]	MIC [9] [µg/mL]	MIC [10] [µg/mL]	MIC [11] [µg/mL]	MIC [12] [µg/mL]	MIC [13]	MIC [14] [µg/mL]	Activity [15]	Activity [16]	Activity [17]	Activity [18]	Activity [19]	Activity [20]	also measured
COc1c(N2C[C@@H]3CCCN[C@@H]3C2)c(F)cc2c(=O)c(C(=O)O)cn(C3CC3)c12 [MOXIFLOXACIN]	0.5 (≈ 1.25 µM)	1 (≈ 2.49 µM)	2 (≈ 4.98 µM)	2 (≈ 4.98 µM)	4 (≈ 9.96 µM)	4 (≈ 9.96 µM)	0.5 (≈ 1.25 µM)	0.5 (≈ 1.25 µM)	2 (≈ 4.98 µM)	2 (≈ 4.98 µM)	0.5 (≈ 1.25 µM)	1 (≈ 2.49 µM)	<=0.125 mg/L	≤ 0.125	inactive	inactive	inactive	inactive	inactive	inactive	Activity [21]: inactive; Activity [22]: inactive; Activity [23]: inactive; Activity [24]: inactive; Activity [25]: inactive; Activity [26]: inactive; Activity [27]: inactive; Activity [28]: inactive; Activity [29]: inactive; Activity [30]: inactive; Activity [31]: inactive; Activity [32]: Active; Activity [33]: Active; Activity [34]: Active; Activity [35]: Active; MIC [36]: 0.5 µg/mL (≈ 1.25 µM)
COc1c(N2CCNC(C)C2)c(F)cc2c(=O)c(C(=O)O)cn(C3CC3)c12 (stereo not drawn) [GATIFLOXACIN]	0.25 (≈ 0.666 µM)	0.5 (≈ 1.33 µM)	1 (≈ 2.66 µM)	1 (≈ 2.66 µM)	1 (≈ 2.66 µM)	1 (≈ 2.66 µM)	0.25 (≈ 0.666 µM)	0.25 (≈ 0.666 µM)	1 (≈ 2.66 µM)	1 (≈ 2.66 µM)	0.5 (≈ 1.33 µM)	0.5 (≈ 1.33 µM)	0.125 µg/mL (≈ 0.333 µM)	≤ 0.062	inactive	inactive	inactive	inactive	inactive	inactive	Activity [21]: inactive; Activity [22]: inactive; Activity [23]: inactive; Activity [24]: inactive; Activity [25]: inactive; Activity [26]: inactive; Activity [27]: inactive; Activity [28]: inactive; Activity [29]: inactive; Activity [30]: inactive; Activity [31]: inactive; Activity [32]: Active; Activity [33]: Active; Activity [34]: Active; Activity [35]: Active; MIC [36]: 0.5 µg/mL (≈ 1.33 µM)
CC1COc2c(N3CCN(C)CC3)c(F)cc3c(=O)c(C(=O)O)cn1c23 (stereo not drawn) [OFLOXACIN]	4 (≈ 11.1 µM)	4 (≈ 11.1 µM)	16 (≈ 44.3 µM)	8 (≈ 22.1 µM)	8 (≈ 22.1 µM)	16 (≈ 44.3 µM)	4 (≈ 11.1 µM)	4 (≈ 11.1 µM)	4 (≈ 11.1 µM)	4 (≈ 11.1 µM)	1 (≈ 2.77 µM)	4 (≈ 11.1 µM)	1 µg/mL (≈ 2.77 µM)	0.5 (≈ 1.38 µM)	inactive	inactive	inactive	inactive	inactive	inactive	Activity [21]: inactive; Activity [22]: inactive; Activity [23]: inactive; Activity [24]: inactive; Activity [25]: inactive; Activity [26]: inactive; Activity [27]: inactive; Activity [28]: inactive; Activity [29]: inactive; Activity [30]: Active; Activity [31]: inactive; Activity [32]: Active; Activity [33]: Active; Activity [34]: Active; Activity [35]: Active; MIC [36]: 4 µg/mL (≈ 11.1 µM)
